Columns and labels:
Type in all cases: functional
NCI-H460 = assay: Cytotoxicity against human NCI-H460 cells assessed as cell growth at 1 uM after 48 hrs by sulforhodamine B assay; conditions: NCI-H460, 48 h, read-out: Activity
SF-539 = assay: Cytotoxicity against human SF539 cells assessed as cell growth at 100 uM after 48 hrs by sulforhodamine B assay; conditions: SF-539, 48 h, read-out: Activity
HL-60(TB) = assay: Cytotoxicity against human HL-60(TB) cells assessed as cell growth at 100 uM after 48 hrs by sulforhodamine B assay; conditions: HL-60, 48 h, read-out: Activity
Method in brief: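 NCI five-dose screen on the HL-60(TB) leukaemia line, grown in RPMI 1640 with 5% FBS and 2 mM L-glutamine and plated for 24 h before dosing. DMSO stocks were diluted in medium. Cells were exposed 48 h at 37 °C, then settled cells were fixed in 16% TCA (final) and stained with SRB, absorbance 515 nm. Percent growth = (Ti−Tz)/(C−Tz)×100, or (Ti−Tz)/Tz×100 when Ti<Tz.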

CCRF-CEM = assay: Growth inhibition of human CCRF-CEM cells after 48 hrs by sulforhodamine B assay
Method in brief: (§1)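 Cells were in RPMI 1640 with 5% FBS and pre-incubated 24 h. Read-out was TCA fixation, SRB staining and absorbance at 515 nm. GI50 was the concentration where [(Ti−Tz)/(C−Tz)]×100 = 50, taken from log concentration vs % growth curves. It is given as ">" the top concentration when not reached.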

PC-3 = assay: Cytotoxicity against human PC3 cells assessed as cell growth at 10 '-5 M after 48 hrs by sulforhodamine B assay; conditions: PC-3, 48 h, read-out: Activity
A498 = assay: Cytotoxicity against human A498 cells assessed as cell growth at 100 uM after 48 hrs by sulforhodamine B assay; conditions: A498, 48 h, read-out: Activity
Method in brief: (§2)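 NCI-60 five-dose screen. Cells were grown in RPMI 1640 with 5% FBS and 2 mM L-glutamine and preincubated 24 h. Compound (DMSO stock) was tested at 0.01, 0.1, 1, 10 and 100 µM for 48 h at 37 °C. Cells were fixed in situ with cold TCA (final 10%) and stained with 0.4% SRB. A515 was read, and percent growth was calculated against time-zero and control plates.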

HCT-116 [1] = assay: Cytotoxicity against human HCT116 cells assessed as cell growth at 10 uM after 48 hrs by sulforhodamine B assay; conditions: HCT-116, 48 h, read-out: Activity
Method in brief: (§3)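 Five-dose NCI panel run at 0.01, 0.1, 1, 10 and 100 µM. Cells were in RPMI 1640 with 5% FBS and 2 mM L-glutamine, seeded at 5000–40,000 cells/well and pre-incubated 24 h. Drug was diluted from a DMSO stock into medium with 50 µg/ml gentamicin. Exposure was 48 h at 37 °C, 5% CO2. Cells were fixed with cold TCA and stained with 0.4% SRB, read at 515 nm. Percent growth came from time-zero, control and test absorbances.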

IGROV-1 = assay: Cytotoxicity against human IGROV1 cells assessed as cell growth at 1 uM after 48 hrs by sulforhodamine B assay; conditions: IGROV-1, 48 h, read-out: Activity
HCT-116 [2] = assay: Cytotoxicity against human HCT116 cells assessed as cell growth at 0.01 uM after 48 hrs by sulforhodamine B assay; conditions: HCT-116, 48 h, read-out: Activity; method in brief: as §3
DU-145 = assay: Cytotoxicity against human DU145 cells assessed as cell growth at 1 uM after 48 hrs by sulforhodamine B assay; conditions: DU-145, 48 h, read-out: Activity; method in brief: as §2
ACHN = assay: Cytotoxicity against human ACHN cells assessed as cell growth at 0.1 uM after 48 hrs by sulforhodamine B assay; conditions: read-out: Activity; method in brief: as §2
A549 [3] = assay: Growth inhibition of human A549 cells after 48 hrs by sulforhodamine B assay; conditions: A549, 48 h; method in brief: as §1
SK-OV-3 = assay: Cytotoxicity against human SKOV3 cells assessed as cell growth at 0.1 uM after 48 hrs by sulforhodamine B assay; conditions: SK-OV-3, 48 h, read-out: Activity
[4] = Growth inhibition of human Hs 578T cells after 48 hrs by sulforhodamine B assay; conditions: for CC50: read-out: LC50 (the source's name)
Method in brief: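 Adherent NCI-60 lines were grown in RPMI 1640 with 5% FBS and 2 mM L-glutamine, plated at 5000–40,000 cells/well and preincubated 24 h. They were then exposed to five concentrations (0.01–100 µM, from a DMSO stock) for 48 h at 37 °C, 5% CO2. Cells were fixed with cold TCA (10% final, 60 min, 4 °C) and stained with 0.4% SRB. Dye was solubilized in 10 mM Tris base and A515 read. GI50 was derived from time-zero, control and treated absorbances.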

SNB-75 = assay: Cytotoxicity against human SNB75 cells assessed as cell growth at 1 uM after 48 hrs by sulforhodamine B assay; conditions: SNB-75, 48 h, read-out: Activity
UO-31 = assay: Cytotoxicity against human UO31 cells assessed as cell growth at 100 uM after 48 hrs by sulforhodamine B assay; conditions: UO-31, 48 h, read-out: Activity
A549 [5] = assay: Cytotoxicity against human A549 cells assessed as cell growth at 0.01 uM after 48 hrs by sulforhodamine B assay; conditions: A549, 48 h, read-out: Activity; method in brief: as §2
T47D = assay: Cytotoxicity against human T47D cells assessed as cell growth at 1 uM after 48 hrs by sulforhodamine B assay; conditions: read-out: Activity
HCC 2998 = assay: Cytotoxicity against human HCC2998 cells assessed as cell growth at 10 uM after 48 hrs by sulforhodamine B assay; conditions: HCC 2998, 48 h, read-out: Activity; method in brief: as §3
SR = assay: Cytotoxicity against human SR cells assessed as cell growth at 1 uM after 48 hrs by sulforhodamine B assay; conditions: read-out: Activity
KM12 = assay: Cytotoxicity against human KM12 cells assessed as cell growth at 10 uM after 48 hrs by sulforhodamine B assay; conditions: KM12, 48 h, read-out: Activity
OVCAR-3 = assay: Cytotoxicity against human OVCAR3 cells assessed as cell growth at 0.01 uM after 48 hrs by sulforhodamine B assay; conditions: OVCAR-3, 48 h, read-out: Activity
SN12C = assay: Cytotoxicity against human SN12C cells assessed as cell growth at 0.1 uM after 48 hrs by sulforhodamine B assay; conditions: read-out: Activity
RXF 393 [6] = assay: Cytotoxicity against human RXF393 cells assessed as cell growth at 1 uM after 48 hrs by sulforhodamine B assay; conditions: RXF 393, 48 h, read-out: Activity
786-0 = assay: Cytotoxicity against human 786-0 cells assessed as cell growth at 10 uM after 48 hrs by sulforhodamine B assay; conditions: 786-0, 48 h, read-out: Activity; method in brief: as §2
RXF 393 [7] = assay: Cytotoxicity against human RXF393 cells assessed as cell growth at 0.1 uM after 48 hrs by sulforhodamine B assay; conditions: RXF 393, 48 h, read-out: Activity
TK-10 = assay: Cytotoxicity against human TK10 cells assessed as cell growth at 10 uM after 48 hrs by sulforhodamine B assay; conditions: TK-10, 48 h, read-out: Activity

Compound `Clc1cccc(Cl)c1Nc1nc2cccc(Cl)c2s1` has a growth at 1 µM (NCI-H460) of 67%, a growth at 100 µM (SF-539) of -57% and a growth at 100 µM (HL-60(TB)) of -57%. It also gave a GI50 (CCRF-CEM) of 1.32 µM, an LC50 (CCRF-CEM) greater than 100 µM and a TGI (CCRF-CEM) of 4.43 µM. The growth at 10 µM (PC-3) was 4.1%, the growth at 100 µM (A498) was -92% and the growth at 10 µM (HCT-116 [1]) was -98%. For the same compound, the growth at 1 µM (IGROV-1) was 55%, the growth at 0.01 µM (HCT-116 [2]) was 104% and the growth at 1 µM (DU-145) was 75%. It also gave a growth at 0.1 µM (ACHN) of 98%, a GI50 (A549 [3]) of 1.11 µM and an LC50 (concentration killing 50% of cells) (A549 [3]) of 7.47 µM. The TGI (A549 [3]) was 2.87 µM, the growth at 0.1 µM (SK-OV-3) was 99% and the GI50 [4] was 0.938 µM. It also gave a TGI [4] of 3.49 µM, a CC50 [4] greater than 100 µM and a growth at 1 µM (SNB-75) of 46%. The growth at 100 µM (UO-31) was -62%, the growth at 0.01 µM (A549 [5]) was 103% and the growth at 1 µM (T47D) was 46%. It also gave a growth at 10 µM (HCC 2998) of -88%, a growth at 1 µM (SR) of 51% and a growth at 10 µM (KM12) of -96%. The growth at 0.01 µM (OVCAR-3) was 98%, the growth at 0.1 µM (SN12C) was 85% and the growth at 1 µM (RXF 393 [6]) was 45%. For the same compound, the growth at 10 µM (786-0) was -93%, the growth at 0.1 µM (RXF 393 [7]) was 73% and the growth at 10 µM (TK-10) was -86%.

`Cc1ccc2nc(Nc3c(C)cccc3C)sc2c1` showed a growth at 1 µM (NCI-H460) of 81%, a growth at 100 µM (SF-539) of 48% and a growth at 100 µM (HL-60(TB)) of 53%. It also gave a GI50 (CCRF-CEM) greater than 100 µM, an LC50 (CCRF-CEM) greater than 100 µM and a TGI (CCRF-CEM) greater than 100 µM. It also gave a growth at 10 µM (PC-3) of 40.4%, a growth at 100 µM (A498) of 60% and a growth at 10 µM (HCT-116 [1]) of 21%. The growth at 1 µM (IGROV-1) was 83%, the growth at 0.01 µM (HCT-116 [2]) was 102% and the growth at 1 µM (DU-145) was 94%. It also gave a growth at 0.1 µM (ACHN) of 105%, an LC50 (concentration killing 50% of cells) (A549 [3]) greater than 100 µM and a TGI (A549 [3]) greater than 100 µM. For the same compound, the growth at 0.1 µM (SK-OV-3) was 104%, the GI50 [4] was 3.84 µM and the TGI [4] was greater than 100 µM. The CC50 [4] was greater than 100 µM, the growth at 1 µM (SNB-75) was 52% and the growth at 100 µM (UO-31) was 80%. The growth at 0.01 µM (A549 [5]) was 103%, the growth at 1 µM (T47D) was 75% and the growth at 10 µM (HCC 2998) was 53%. It also gave a growth at 1 µM (SR) of 19%, a growth at 10 µM (KM12) of 30% and a growth at 0.01 µM (OVCAR-3) of 101%. The growth at 0.1 µM (SN12C) was 86%, the growth at 1 µM (RXF 393 [6]) was 52% and the growth at 10 µM (786-0) was 56%. The growth at 0.1 µM (RXF 393 [7]) was 85% and the growth at 10 µM (TK-10) was 71%.

From ChEMBL document CHEMBL2040734, “Benzothiazoles: search for anticancer agents” (2012)
